Data taken from PMC5901702 (Journal of biomolecular screening, 2012).

Tests used:
rat IDE [1] = target: T1, rat IDE (Rattus norvegicus, UniProt P35559); experiment: Native PAGE mobility shift of rat IDE; assay type: binding; details: ATP 3 mM
T1 sequence (P35559 1-1019): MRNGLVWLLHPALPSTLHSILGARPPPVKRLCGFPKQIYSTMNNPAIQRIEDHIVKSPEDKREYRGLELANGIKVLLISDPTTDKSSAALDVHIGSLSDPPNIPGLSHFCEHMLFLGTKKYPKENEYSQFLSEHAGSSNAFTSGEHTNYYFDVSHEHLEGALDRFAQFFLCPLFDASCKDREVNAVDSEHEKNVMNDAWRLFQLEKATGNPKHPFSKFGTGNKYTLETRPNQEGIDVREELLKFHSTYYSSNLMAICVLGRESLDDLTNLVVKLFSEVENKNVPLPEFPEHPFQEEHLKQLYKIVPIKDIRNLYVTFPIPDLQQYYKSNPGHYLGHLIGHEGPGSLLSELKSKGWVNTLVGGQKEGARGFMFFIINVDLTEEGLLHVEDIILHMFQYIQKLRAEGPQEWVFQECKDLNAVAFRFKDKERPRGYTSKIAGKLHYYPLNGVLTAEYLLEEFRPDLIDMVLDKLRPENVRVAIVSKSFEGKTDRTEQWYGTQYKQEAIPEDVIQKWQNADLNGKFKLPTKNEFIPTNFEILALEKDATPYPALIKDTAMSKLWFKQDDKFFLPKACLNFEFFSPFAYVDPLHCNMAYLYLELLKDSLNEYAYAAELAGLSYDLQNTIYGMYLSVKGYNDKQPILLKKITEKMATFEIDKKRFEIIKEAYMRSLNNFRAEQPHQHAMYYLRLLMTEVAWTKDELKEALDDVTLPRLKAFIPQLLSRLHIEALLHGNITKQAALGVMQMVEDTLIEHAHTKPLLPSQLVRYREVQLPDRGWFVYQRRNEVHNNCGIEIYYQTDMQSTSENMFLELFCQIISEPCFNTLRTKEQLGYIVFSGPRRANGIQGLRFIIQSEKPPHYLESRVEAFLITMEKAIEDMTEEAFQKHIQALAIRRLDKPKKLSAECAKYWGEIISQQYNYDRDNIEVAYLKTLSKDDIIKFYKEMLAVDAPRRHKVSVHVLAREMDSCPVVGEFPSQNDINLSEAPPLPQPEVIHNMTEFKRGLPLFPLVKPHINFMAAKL
Summary of the method: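 Rat IDE was preincubated 60 min at 37 °C with compound (100 µM) or ATP (3 mM). It was mixed 1:1 with 2× native sample buffer (0.6 M Tris-HCl pH 6.8, 20% glycerol, bromophenol blue), run on 10% native PAGE at 4 °C and silver-stained.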

rat IDE [2] = target: T1, rat IDE; experiment: ATP effect on rat IDE activity and activators; assay type: biochemical
Summary of the method: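 Rat IDE (87.7 nM) with 50 µM a-factor–based internally quenched fluorogenic substrate in 50 mM Tris pH 7.5 containing BSA and 1 mM ATP. Compounds were used at optimal levels taken from Tris/BSA dose-response curves. ATP titration (0–10 mM) was also run in 0.1 M KPi pH 7.6 or Tris/BSA. Activity is % of water- or DMSO-treated control, n = 4.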

rat IDE [3] = target: T1, rat IDE; experiment: Dose-response of rat IDE activation; assay type: biochemical; details: rat IDE activation, a-factor–based substrate
Summary of the method: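 Rat IDE (10 µg/mL) in 0.1 M KPi pH 7.6 was preincubated 10 min at 37 °C with activator (up to 1 mM), then mixed 1:1 with a-factor–based fluorogenic substrate (50 µM final). Fluorescence (320 ex) was read over 60 min and rate taken from the 15–30 min window. Baseline was subtracted and rates normalized to trypsin/pronase E full digestion. AC50 came from best-fit curves, or [Max]50 where the curve was not sigmoidal.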

SMILES | native PAGE mobility shift of IDE (rat IDE [1]) | ATP-dependent activation of IDE (rat IDE [2]; KPi buffer, assay conditions used for HTS) | maximum activating concentration (rat IDE [2]; Tris/BSA buffering system) | dose-response profile (rat IDE [3])
Nc1ncnc2c1ncn2[C@@H]1O[C@H](COP(=O)(O)OP(=O)(O)OP(=O)(O)O)[C@@H](O)[C@H]1O [ATP, adenosine triphosphate, reference compound] | did not observe a mobility shift | not observed | approximately 1 mM | –
Cc1ccc(C(=O)Nc2ccc(S(=O)(=O)O)c3cc(S(=O)(=O)O)cc(S(=O)(=O)O)c23)cc1NC(=O)c1cccc(NC(=O)Nc2cccc(C(=O)Nc3cc(C(=O)Nc4ccc(S(=O)(=O)O)c5cc(S(=O)(=O)O)cc(S(=O)(=O)O)c45)ccc3C)c2)c1 [suramin, reference compound] | – | – | – | hormetic response
